Molecules are shown by their SMILES. Calls of active or inactive are those of the source. No cut-off for these calls is given here. Side chains are listed from the residue outwards. Peptide text beside a SMILES is read from it. * marks the point of attachment. X2 = NCCCC[C@H](NC(=O)[C@@H](N)CCCCN)C(=O)N[C@@H](CCCCNC(=O)c1ccc(B(O)O)cc1)C(=O)*; X1 = NCCCC[C@H](N)C(=O)N[C@@H](CCCCNc1c2ccccc2nc2ccccc12)C(=O)*; X3 = NCCCC[C@H](N)C(=O)N[C@@H](CCCCNC(=O)c1ccc(B(O)O)cc1)C(=O)*; Benzoyl(4-B(OH)2) = O=C(c1ccc(B(O)O)cc1)*; Acridin9yl = c1ccc2c(*)c3ccccc3nc2c1

The nature of data set [1]: Binding affinity to HIV1 wild type [32P]-labeled RRE-2B RNA after 4 hrs by electrophoretic mobility shift assay. Also on record: species or system Human immunodeficiency virus 1. The method, boiled down:
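5'-³²P RRE-IIB (4 nM in 2x phosphate buffer, pH 7.0) is refolded at 95 °C for 3 min, then rt for 20 min. It is mixed 1:1 with peptide in water (final 0.001–10 µM) for 4 h at rt. Complexes are resolved by 10% native PAGE at 4 °C. Kd is the 50%-binding concentration from a sigmoidal fit of % RNA bound vs log[peptide]. Triplicates.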
In general terms: Mobility shift assays separate free from complexed probe on a gel.

The nature of data set [2]: Cytotoxicity against human U87 cells transfected with CD4/CXCR4 assessed as decrease in cell viability up to 100 uM after 24 hrs by MTT assay. Conditions: u-87mg atcc. The data set is classed as toxicity, cell-based. The method, boiled down:
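U87 CXCR4 cells are seeded at 1 x 10⁴/well and incubated overnight at 37 °C in 5% CO₂. They are treated with 100, 50 or 10 µM (final) compound for 24 h. Tetrazolium dye is added for 4 h, then solubilization/stop solution for 1 h. A570 is read and normalized to untreated cells set at 1.0.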

For data set [3], the system named is Human immunodeficiency virus 1. Briefly: Antiviral activity against HIV1 NL4-3 infected in human U87 cells transfected with CD4/CXCR4 assessed as inhibition of viral replication at 100 uM preincubated for 1 hr followed by viral infection for 24 hrs and subsequent compound wash out and addition of additional compound measured at 72 hrs post infection by p24 assay. Conditions: U-87MG ATCC. The class given is functional, cell-based. The method, boiled down: (§1)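 U87-CD4/CXCR4 cells are seeded at 1 x 10⁴/well and left to adhere overnight. Compounds come from 1 mM stocks in water, diluted in RPMI. Cells are pretreated for 1 h, then infected with NL4-3 (CXCR4-tropic) at MOI 0.01 for 24 h. Cells are PBS-washed and given fresh medium with more compound. p24 is quantified in supernatant at 72 h post-infection.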

In data set [4] the test system is Human immunodeficiency virus 1. Briefly: Antiviral activity against HIV1 NL4-3 infected in human U87 cells transfected with CD4/CXCR4 assessed as inhibition of viral replication at 10 uM preincubated for 1 hr followed by viral infection for 24 hrs and subsequent compound wash out and addition of additional compound measured at 72 hrs post infection by p24 assay relative to control. The data set is classed as functional, U-87MG ATCC. Conditions: Human immunodeficiency virus 1, NL4-3, U-87 MG. The method, boiled down: as §1

The test system of data set [5] is Human immunodeficiency virus 1. Briefly: Antiviral activity against HIV1 NL4-3 infected in human U87 cells transfected with CD4/CXCR4 assessed as inhibition of viral replication preincubated for 1 hr followed by viral infection for 24 hrs and subsequent compound wash out and addition of additional compound measured at 72 hrs post infection by p24 assay. The class given is functional, cell-based, U-87MG ATCC. The following applies: for inhibition: U-87MG ATCC. The method, boiled down:
as §1

The test system of data set [6] is Human immunodeficiency virus 1. Briefly: Antiviral activity against HIV1 NL4-3 infected in human U87 cells transfected with CD4/CXCR4 assessed as inhibition of viral replication at 40 uM preincubated for 1 hr followed by viral infection for 24 hrs and subsequent compound wash out and addition of additional compound measured at 72 hrs post infection by p24 assay relative to control. The class given is functional, U-87MG ATCC. Conditions: Human immunodeficiency virus 1, NL4-3, U-87 MG. The method, boiled down:
as §1

The nature of data set [7]: Cytotoxicity against HIV1 NL4-3 infected human U87 cells transfected with CD4/CXCR4 assessed as decrease in cell viability at 20 to 80 uM after 72 hrs by MTT assay. Conditions: u-87mg atcc. The class given is toxicity, cell-based. For orientation: Formazan colour is commonly taken as a measure of viable cells.

In general, Kd refers to the constant that tells how readily two partners part at equilibrium. The inhibition is the relative decrease from the control value, in per cent. By IC50 is commonly meant the concentration at which inhibition is half-maximal. In the case of `CC(C)C[C@H](NC(=O)[C@H](CCCCN)NC(=O)[C@H](CCCCNC(=O)[C@H](CCCCN)NC(=O)[C@H](CCCCNc1c2ccccc2nc2ccccc12)NC(=O)[C@@H](N)CCCCN)NC(=O)[C@H](CCCCN)NC(=O)[C@H](CCCCNc1c2ccccc2nc2ccccc12)NC(=O)[C@@H](N)CCCCN)C(=O)N[C@@H](CCCCNC(=O)c1ccc(B(O)O)cc1)C(=O)N[C@@H](Cc1ccc(O)cc1)C(N)=O` (H-KK(Acridin9yl)KK([Lys-X1])KLK(Benzoyl(4-B(OH)2))Y-NH2), the Kd in data set [1] amounted to 70 nM. Further, the results for the Activity result in data set [2] and in data set [7] were “Dose-dependent effect” and “Non-Toxic”, respectively. Moreover, the inhibition result in data set [3] was “Active”. In data set [4], the inhibition at 10 µM was 60%. For the same compound, the half-maximal inhibitory concentration (IC50) in data set [5] (Human immunodeficiency virus 1, NL4-3, U-87 MG) turned out to be 7300 nM. Also, in data set [5], the inhibition entry was “Dose-dependent effect”. Further, the inhibition at 40 µM in data set [6] was 90%.
Turning to `NCCCC[C@H](NC(=O)[C@H](CCCCN)NC(=O)[C@@H](N)CCCCN)C(=O)NCCCC[C@H](NC(=O)[C@H](CCCCN)NC(=O)[C@H](CCCCN)NC(=O)[C@@H](N)CCCCN)C(=O)N[C@@H](CCCCNc1c2ccccc2nc2ccccc12)C(=O)N[C@@H](CCCCNc1c2ccccc2nc2ccccc12)C(=O)N[C@@H](CCCCN)C(=O)N[C@@H](Cc1ccc(O)cc1)C(N)=O` (H-KKKK([Lys-Lys-Lys])K(Acridin9yl)K(Acridin9yl)KY-NH2), the Activity result in data set [2] and in data set [7] was “Non-Toxic” throughout. In data set [3], the inhibition result was “Active”. Further, in data set [5], the inhibition result was “Dose-dependent effect”. Moreover, in data set [6], the inhibition at 40 µM came to 90%.
On to `CC(C)C[C@H](NC(=O)[C@@H](N)CC(C)C)C(=O)N[C@@H](CCCCN)C(=O)NCCCC[C@H](NC(=O)[C@H](CCCCN)NC(=O)[C@H](CC(C)C)NC(=O)[C@@H](N)CC(C)C)C(=O)N[C@@H](CCCCN)C(=O)N[C@@H](CCCCNC(=O)c1ccc(B(O)O)cc1)C(=O)N[C@@H](CCCCN)C(=O)N[C@@H](Cc1ccc(O)cc1)C(N)=O` (H-LLKK([Lys-Leu-Leu])KK(Benzoyl(4-B(OH)2))KY-NH2), for which, in data set [1], the dissociation constant (Kd) was determined as 210 nM. For the same compound, in data set [2], the Activity result was “Non-Toxic”.
The corresponding values for `CC(C)C[C@H](NC(=O)[C@H](CCCCNC(=O)[C@H](CCCCN)NC(=O)[C@H](CC(C)C)NC(=O)[C@@H](N)CCCCN)NC(=O)[C@H](CCCCN)NC(=O)[C@H](CC(C)C)NC(=O)[C@@H](N)CCCCN)C(=O)N[C@@H](CCCCN)C(=O)N[C@@H](CCCCNC(=O)c1ccc(B(O)O)cc1)C(=O)N[C@@H](Cc1ccc(O)cc1)C(N)=O` (H-KLKK([Lys-Leu-Lys])LKK(Benzoyl(4-B(OH)2))Y-NH2) are 300 nM and “Non-Toxic”.
The corresponding values for `CC(C)C[C@H](NC(=O)[C@H](CCCCNC(=O)c1ccc(B(O)O)cc1)NC(=O)[C@H](CC(C)C)NC(=O)[C@H](CCCCNC(=O)[C@H](CCCCN)NC(=O)[C@H](CCCCN)NC(=O)[C@@H](N)CCCCN)NC(=O)[C@H](CCCCN)NC(=O)[C@H](CCCCN)NC(=O)[C@@H](N)CCCCN)C(=O)N[C@@H](Cc1ccc(O)cc1)C(N)=O` (H-KKKK([Lys-Lys-Lys])LK(Benzoyl(4-B(OH)2))LY-NH2) are 130 nM and “Non-Toxic”.
As to `CC(C)C[C@H](NC(=O)[C@H](CCCCN)NC(=O)[C@H](CCCCNC(=O)[C@H](CCCCN)NC(=O)[C@H](CCCCN)NC(=O)[C@@H](N)CCCCN)NC(=O)[C@H](CCCCN)NC(=O)[C@H](CCCCN)NC(=O)[C@@H](N)CCCCN)C(=O)N[C@@H](CCCCNc1c2ccccc2nc2ccccc12)C(=O)N[C@@H](Cc1ccc(O)cc1)C(N)=O` (H-KKKK([Lys-Lys-Lys])KLK(Acridin9yl)Y-NH2), the Kd in data set [1] came out at 20 nM. For the same compound, the Activity result in data set [2] and in data set [7] was “Non-Toxic” each time. In addition, in data set [3], the inhibition result was “Active”.
With `CC(C)C[C@H](NC(=O)[C@H](CCCCN)NC(=O)[C@H](CCCCNC(=O)[C@H](CCCCNC(=O)c1ccc(B(O)O)cc1)NC(=O)[C@H](CCCCN)NC(=O)[C@@H](N)CCCCN)NC(=O)[C@H](CCCCNC(=O)c1ccc(B(O)O)cc1)NC(=O)[C@H](CCCCN)NC(=O)[C@@H](N)CCCCN)C(=O)N[C@@H](CCCCNC(=O)c1ccc(B(O)O)cc1)C(=O)N[C@@H](Cc1ccc(O)cc1)C(N)=O` (H-KKK(Benzoyl(4-B(OH)2))K(X2)KLK(Benzoyl(4-B(OH)2))Y-NH2), in data set [1], the Kd is 120 nM. Moreover, in data set [2], the Activity entry is “Non-Toxic”.
The corresponding values for `CC(C)C[C@H](NC(=O)[C@H](CCCCN)NC(=O)[C@@H](N)CCCCN)C(=O)NCCCC[C@H](NC(=O)[C@H](CC(C)C)NC(=O)[C@H](CCCCN)NC(=O)[C@@H](N)CCCCN)C(=O)N[C@@H](CCCCN)C(=O)N[C@@H](CCCCNC(=O)c1ccc(B(O)O)cc1)C(=O)N[C@@H](CCCCNC(=O)c1ccc(B(O)O)cc1)C(=O)N[C@@H](Cc1ccc(O)cc1)C(N)=O` (H-KKLK([Leu-Lys-Lys])KK(Benzoyl(4-B(OH)2))K(Benzoyl(4-B(OH)2))Y-NH2) are 170 nM and “Non-Toxic”.
The corresponding values for `CC(C)C[C@H](NC(=O)[C@H](CC(C)C)NC(=O)[C@H](CCCCNC(=O)[C@H](CCCCN)NC(=O)[C@H](CCCCNC(=O)c1ccc(B(O)O)cc1)NC(=O)[C@@H](N)CCCCN)NC(=O)[C@H](CCCCN)NC(=O)[C@H](CCCCNC(=O)c1ccc(B(O)O)cc1)NC(=O)[C@@H](N)CCCCN)C(=O)N[C@@H](CCCCN)C(=O)N[C@@H](Cc1ccc(O)cc1)C(N)=O` (H-KK(Benzoyl(4-B(OH)2))KK([Lys-X3])LLKY-NH2) are 660 nM and “Non-Toxic”.
Consider `CC(C)C[C@H](NC(=O)[C@H](CCCCN)NC(=O)[C@@H](N)CCCCN)C(=O)NCCCC[C@H](NC(=O)[C@H](CC(C)C)NC(=O)[C@H](CCCCN)NC(=O)[C@@H](N)CCCCN)C(=O)N[C@@H](CC(C)C)C(=O)N[C@@H](CCCCN)C(=O)N[C@@H](CCCCNC(=O)c1ccc(B(O)O)cc1)C(=O)N[C@@H](Cc1ccc(O)cc1)C(N)=O` (H-KKLK([Leu-Lys-Lys])LKK(Benzoyl(4-B(OH)2))Y-NH2), for which the dissociation constant (Kd) in data set [1] was determined as 330 nM. For the same compound, the Activity entry in data set [2] is “Non-Toxic”.
As to `CC(C)C[C@H](NC(=O)[C@@H](N)CCCCN)C(=O)N[C@@H](CCCCN)C(=O)NCCCC[C@H](NC(=O)[C@H](CCCCN)NC(=O)[C@H](CC(C)C)NC(=O)[C@@H](N)CCCCN)C(=O)N[C@@H](CCCCN)C(=O)N[C@@H](CCCCN)C(=O)N[C@@H](CCCCNC(=O)c1ccc(B(O)O)cc1)C(=O)N[C@@H](Cc1ccc(O)cc1)C(N)=O` (H-KLKK([Lys-Leu-Lys])KKK(Benzoyl(4-B(OH)2))Y-NH2), the Kd in data set [1] was 1430 nM. For the same compound, the Activity result in data set [2] was “Non-Toxic”. For the same compound, the inhibition at 10 µM in data set [4] worked out at 40%.
Take `CC(C)C[C@H](NC(=O)[C@H](CCCCNC(=O)[C@H](CCCCN)NC(=O)[C@H](CCCCN)NC(=O)[C@@H](N)CCCCN)NC(=O)[C@H](CCCCN)NC(=O)[C@H](CCCCN)NC(=O)[C@@H](N)CCCCN)C(=O)N[C@@H](CCCCNC(=O)c1ccc(B(O)O)cc1)C(=O)N[C@@H](CCCCNC(=O)c1ccc(B(O)O)cc1)C(=O)N[C@@H](Cc1ccc(O)cc1)C(N)=O` (H-KKKK([Lys-Lys-Lys])LK(Benzoyl(4-B(OH)2))K(Benzoyl(4-B(OH)2))Y-NH2): in data set [1], the Kd stood at 280 nM. Besides, the Activity result in data set [2] and in data set [7] was “Non-Toxic” throughout. Moreover, in data set [3], the inhibition result is “Active”.
For `CC(C)C[C@H](NC(=O)[C@H](CCCCNc1c2ccccc2nc2ccccc12)NC(=O)[C@H](CCCCNC(=O)[C@H](CCCCN)NC(=O)[C@H](CCCCN)NC(=O)[C@@H](N)CCCCN)NC(=O)[C@H](CCCCN)NC(=O)[C@H](CCCCN)NC(=O)[C@@H](N)CCCCN)C(=O)N[C@@H](CCCCN)C(=O)N[C@@H](Cc1ccc(O)cc1)C(N)=O` (H-KKKK([Lys-Lys-Lys])K(Acridin9yl)LKY-NH2), the Kd in data set [1] was 140 nM. For the same compound, in data set [2], the Activity result is on record as “Non-Toxic”. Moreover, the inhibition result in data set [3] is “Active”.

The values are drawn from ChEMBL document CHEMBL3853263, “Effect of intercalator and Lewis acid-base branched peptide complex formation: boosting affinity towards HIV-1 RRE RNA” (Medchemcomm, 2016).
